ChEMBL document CHEMBL1132940, “Pharmacophore/receptor models for GABA(A)/BzR subtypes (alpha1beta3gamma2, alpha5beta3gamma2, and alpha6beta3gamma2) via a comprehensive ligand-mapping approach” (J Med Chem, 2000)
pKi: −log10 of the molar value.

What was measured:
Type in all cases: protein-complex assay
[1] = molecular target: T1, GABA-A receptor; alpha-2/beta-3/gamma-2 (Homo sapiens, UniProt P18507+P28472+P47869); experiment: Binding affinity to human recombinant gamma-aminobutyric-acid (GABA) A receptor alpha-2-beta-3-gamma-2
T1 sequence (P18507 whole entry): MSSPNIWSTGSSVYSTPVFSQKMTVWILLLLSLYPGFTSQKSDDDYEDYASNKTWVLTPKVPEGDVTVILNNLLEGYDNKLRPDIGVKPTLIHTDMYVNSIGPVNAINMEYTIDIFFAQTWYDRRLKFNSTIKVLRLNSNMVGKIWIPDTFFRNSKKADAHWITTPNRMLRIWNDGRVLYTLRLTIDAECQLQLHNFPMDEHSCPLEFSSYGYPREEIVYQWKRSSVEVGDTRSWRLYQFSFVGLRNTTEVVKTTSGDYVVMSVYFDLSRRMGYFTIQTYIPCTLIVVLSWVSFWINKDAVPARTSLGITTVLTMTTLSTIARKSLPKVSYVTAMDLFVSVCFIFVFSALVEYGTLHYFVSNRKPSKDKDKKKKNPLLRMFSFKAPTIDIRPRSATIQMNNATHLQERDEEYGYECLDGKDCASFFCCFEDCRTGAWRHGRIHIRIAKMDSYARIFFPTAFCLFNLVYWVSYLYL
T1 sequence (P28472 whole entry): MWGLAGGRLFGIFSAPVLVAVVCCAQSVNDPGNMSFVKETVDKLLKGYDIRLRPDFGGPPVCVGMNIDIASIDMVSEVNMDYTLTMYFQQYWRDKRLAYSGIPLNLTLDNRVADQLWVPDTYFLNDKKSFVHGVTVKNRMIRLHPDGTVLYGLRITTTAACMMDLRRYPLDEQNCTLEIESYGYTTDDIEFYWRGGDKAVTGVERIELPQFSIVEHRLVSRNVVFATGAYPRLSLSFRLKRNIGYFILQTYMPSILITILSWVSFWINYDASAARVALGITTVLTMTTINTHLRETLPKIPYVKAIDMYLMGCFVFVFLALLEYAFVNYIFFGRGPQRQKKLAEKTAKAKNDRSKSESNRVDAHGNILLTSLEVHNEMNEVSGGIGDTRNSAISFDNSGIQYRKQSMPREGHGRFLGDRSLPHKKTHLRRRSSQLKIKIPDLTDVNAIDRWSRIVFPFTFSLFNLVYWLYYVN
T1 sequence (P47869 whole entry): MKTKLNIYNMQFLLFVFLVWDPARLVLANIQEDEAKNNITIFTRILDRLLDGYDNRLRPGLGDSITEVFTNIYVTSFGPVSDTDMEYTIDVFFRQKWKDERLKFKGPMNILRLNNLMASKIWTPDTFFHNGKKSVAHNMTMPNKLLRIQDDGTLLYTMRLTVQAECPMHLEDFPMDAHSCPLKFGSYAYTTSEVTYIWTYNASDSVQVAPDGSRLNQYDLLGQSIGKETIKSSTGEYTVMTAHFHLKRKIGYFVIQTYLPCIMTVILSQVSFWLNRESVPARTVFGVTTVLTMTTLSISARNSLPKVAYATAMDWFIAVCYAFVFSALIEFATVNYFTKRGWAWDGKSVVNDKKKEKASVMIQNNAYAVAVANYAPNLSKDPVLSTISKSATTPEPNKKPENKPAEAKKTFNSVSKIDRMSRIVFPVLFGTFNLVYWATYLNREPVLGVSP

[2] = molecular target: T2, GABA-A receptor; alpha-5/beta-3/gamma-2 (Homo sapiens, UniProt P18507+P28472+P31644); experiment: Binding affinity for human recombinant gamma-aminobutyric-acid (GABA) A receptor alpha-5-beta-3-gamma-2
T2 sequence (P18507 whole entry): T1 sequence (P18507 whole entry)
T2 sequence (P28472 whole entry): T1 sequence (P28472 whole entry)
T2 sequence (P31644 whole entry): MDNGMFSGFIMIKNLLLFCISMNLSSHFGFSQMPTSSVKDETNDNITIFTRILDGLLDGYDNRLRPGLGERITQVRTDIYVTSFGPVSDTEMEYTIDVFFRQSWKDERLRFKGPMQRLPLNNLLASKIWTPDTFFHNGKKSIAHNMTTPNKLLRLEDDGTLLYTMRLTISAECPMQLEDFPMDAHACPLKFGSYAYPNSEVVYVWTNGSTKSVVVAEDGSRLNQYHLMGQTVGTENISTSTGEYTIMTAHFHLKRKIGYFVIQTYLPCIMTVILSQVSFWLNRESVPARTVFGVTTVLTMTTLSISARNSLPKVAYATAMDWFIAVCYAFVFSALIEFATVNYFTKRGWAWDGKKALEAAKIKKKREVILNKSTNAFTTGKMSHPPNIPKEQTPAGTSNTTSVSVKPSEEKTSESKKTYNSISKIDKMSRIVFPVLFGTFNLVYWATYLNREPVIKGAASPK

[3] = molecular target: GABA-A receptor; alpha-6/beta-3/gamma-2 (Homo sapiens, UniProt P18507+P28472+Q16445); experiment: Binding affinity for human recombinant gamma-aminobutyric-acid (GABA) A receptor alpha-6-beta-3-gamma-2
In short: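 Ltk⁻ cells expressing human α6β3γ2 were harvested by scraping into PBS, centrifuged at 3000g and resuspended in 10 mM KH₂PO₄/100 mM KCl (pH 7.4). Incubation was 1 h at 4 °C with filter harvest and scintillation counting.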

[4] = molecular target: T3, GABA-A receptor; alpha-1/beta-3/gamma-2 (Homo sapiens, UniProt P14867+P18507+P28472); experiment: Binding affinity for human recombinant gamma-aminobutyric-acid (GABA) A receptor alpha-1-beta-3-gamma-2
T3 sequence (P14867 whole entry): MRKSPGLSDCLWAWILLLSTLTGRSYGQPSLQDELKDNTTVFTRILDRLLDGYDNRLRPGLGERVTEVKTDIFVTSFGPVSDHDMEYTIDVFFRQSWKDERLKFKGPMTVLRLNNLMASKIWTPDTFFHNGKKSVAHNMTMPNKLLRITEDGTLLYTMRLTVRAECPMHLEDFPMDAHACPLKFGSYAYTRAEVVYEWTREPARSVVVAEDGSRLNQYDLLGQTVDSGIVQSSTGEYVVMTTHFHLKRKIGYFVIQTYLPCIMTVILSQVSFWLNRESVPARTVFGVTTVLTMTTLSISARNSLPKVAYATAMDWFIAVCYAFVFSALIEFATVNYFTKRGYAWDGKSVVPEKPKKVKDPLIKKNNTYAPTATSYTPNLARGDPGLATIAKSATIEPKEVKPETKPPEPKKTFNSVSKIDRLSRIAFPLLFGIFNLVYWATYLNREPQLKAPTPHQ
T3 sequence (P18507 whole entry): T1 sequence (P18507 whole entry)
T3 sequence (P28472 whole entry): T1 sequence (P28472 whole entry)

[5] = molecular target: T4, GABA-A receptor; alpha-3/beta-3/gamma-2 (Homo sapiens, UniProt P18507+P28472+P34903); experiment: Binding affinity for human recombinant gamma-aminobutyric-acid (GABA) A receptor alpha-3-beta-3-gamma-2
T4 sequence (P18507 whole entry): T1 sequence (P18507 whole entry)
T4 sequence (P28472 whole entry): T1 sequence (P28472 whole entry)
T4 sequence (P34903 whole entry): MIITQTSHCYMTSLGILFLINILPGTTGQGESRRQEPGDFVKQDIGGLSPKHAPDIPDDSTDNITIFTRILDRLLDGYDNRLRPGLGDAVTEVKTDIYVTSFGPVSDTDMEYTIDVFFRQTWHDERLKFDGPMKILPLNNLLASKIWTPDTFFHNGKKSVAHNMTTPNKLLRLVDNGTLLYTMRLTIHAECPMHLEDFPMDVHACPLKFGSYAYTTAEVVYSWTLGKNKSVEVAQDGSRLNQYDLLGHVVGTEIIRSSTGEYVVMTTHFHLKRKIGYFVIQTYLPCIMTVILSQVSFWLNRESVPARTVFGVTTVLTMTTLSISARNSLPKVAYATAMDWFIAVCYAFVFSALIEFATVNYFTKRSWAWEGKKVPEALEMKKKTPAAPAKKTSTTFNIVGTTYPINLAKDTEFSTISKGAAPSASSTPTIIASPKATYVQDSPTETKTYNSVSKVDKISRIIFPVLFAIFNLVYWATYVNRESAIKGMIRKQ

Chain of GABA-A receptor; alpha-6/beta-3/gamma-2 (Q16445 whole entry, one chain of several): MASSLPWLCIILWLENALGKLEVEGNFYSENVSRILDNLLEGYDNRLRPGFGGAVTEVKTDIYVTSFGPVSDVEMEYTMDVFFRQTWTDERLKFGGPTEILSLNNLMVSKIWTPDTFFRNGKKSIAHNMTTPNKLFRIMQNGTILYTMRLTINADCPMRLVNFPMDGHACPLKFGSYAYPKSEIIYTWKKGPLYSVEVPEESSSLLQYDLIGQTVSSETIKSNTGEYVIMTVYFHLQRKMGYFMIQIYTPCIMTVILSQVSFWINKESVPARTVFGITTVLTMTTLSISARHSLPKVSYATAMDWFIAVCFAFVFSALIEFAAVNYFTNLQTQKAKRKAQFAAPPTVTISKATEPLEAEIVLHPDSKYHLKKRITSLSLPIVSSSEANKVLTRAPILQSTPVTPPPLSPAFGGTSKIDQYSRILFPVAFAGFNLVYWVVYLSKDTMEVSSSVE

Row | Compound | pKi [1] | pKi [2] | pKi [3] | pKi [4] | pKi [5]
1 | Fc1ccc2c(c1)[nH]c1c3c4ccccc4nc-3c[nH]c12 | 7.98 | 6.59 | < 5.00 | 8.29 | 7.74
2 | CC(C)c1nc(-c2ncn3c2CN(C)C(=O)c2c(Cl)cccc2-3)no1 | 8.68 | 8.81 | 6.64 | 9.40 | 8.94
3 | c1ccc(COc2ccc3c(c2)[nH]c2c3ncc3[nH]c4ccccc4c32)cc1 | 5.52 | < 5.00 | < 5.00 | 6.36 | 5.52
4 | CCOC(=O)c1[nH]cc2nc3ccc(O)cc3c-2c1COC | 8.27 | 7.73 | 5.52 | 8.70 | 7.97
5 | CCOC(=O)c1[nH]cc2nc3ccc(OCc4ccc5ccccc5c4)cc3c-2c1CC | 6.54 | 6.57 | < 5.00 | 6.74 | 6.52
6 | C[Si](C)(C)C#Cc1ccc(-n2[nH]c3c(cnc4ccccc43)c2=O)cc1 | 8.43 | 7.62 | < 6.00 | 8.52 | 8.33
7 | COCc1c(SC#N)[nH]cc2nc3ccc(OCc4ccccc4)cc3c1-2 | 7.08 | 6.80 | < 5.00 | 7.60 | 7.23
8 | COC(=O)c1cc2c(cn1)[nH]c1ccc(NCc3ccccc3)cc12 | 7.52 | 6.32 | < 5.00 | 8.27 | 7.31
9 | CN1C(=O)CN=C(c2ccco2)c2cc(Cl)ccc21 | < 9.77 | < 9.36 | < 6.52 | < 9.64 | < 9.92
10 | O=[N+]([O-])c1ccc2[nH]c3c[nH]c4c5ccccc5nc-4c3c2c1 | 6.30 | 5.81 | < 5.00 | 6.61 | 6.27
11 | CCCCCCCCOc1ccc2c(c1)c1c(CC)c(C(=O)OCC)ncc1n2C | < 6.00 | < 6.00 | < 6.00 | < 6.00 | < 6.00
12 | Clc1ccc2c(c1)[nH]c1c2ncc2[nH]c3ccccc3c21 | 7.91 | 6.68 | < 5.00 | 8.41 | 7.61
13 | O=c1c2c[nH]c3ccc(Br)cc3c-2nn1-c1ccccc1 | 10.10 | 9.92 | 8.40 | 10.22 | 10.30
14 | CCCOc1ccc2c(c1)c1c(COC)c(C(=O)OCC)ncc1n2C | 6.98 | 6.79 | < 5.00 | 7.59 | 6.79
15 | CC(C)(C)OC(=O)c1ncn2c1[C@@H]1CCCN1C(=O)c1c(Br)cccc1-2 [BRETAZENIL] | 9.19 | 9.30 | 7.90 | 9.46 | 9.70
16 | c1ccc2c(c1)[nH]c1cnc3c4cccnc4[nH]c3c12 | 7.94 | 6.70 | < 5.00 | 8.66 | 7.79
17 | CCc1c(C(=O)NN)[nH]cc2nc3cc(OC)c(OC)cc3c1-2 | < 6.00 | 7.04 | < 5.52 | 6.05 | 6.24
18 | COC(=O)c1cc2c3cc(NC4CCCCC4)ccc3nc-2c[nH]1 | 7.76 | 6.50 | < 5.00 | 8.62 | 7.84
19 | S=C=Nc1cc2c3ccccc3nc-2c[nH]1 | 6.92 | < 5.52 | < 5.00 | 7.17 | 6.85
20 | c1cnc2c3[nH]cc4[nH]c5ccccc5c4c-3nc2c1 | 6.93 | 6.00 | < 5.00 | 7.55 | 6.81
21 | CN1C(=O)CN=C(C2CCC2)c2cc(F)ccc21 | < 6.52 | < 6.52 | < 6.52 | < 6.52 | < 6.52
22 | CCCOc1ccc2[nH]c3cnc(C(=O)NN)c(COC)c3c2c1 | 6.37 | 6.97 | < 6.52 | 7.34 | 6.40
23 | O=c1c2cnc3ccc(Cl)cc3c2[nH]n1-c1ccccc1 | 9.77 | 9.36 | 7.76 | 9.64 | 9.92
24 | c1ccc2c(c1)[nH]c1c2ncc2[nH]c3ccccc3c21 | 8.92 | 7.39 | < 6.00 | 8.96 | 8.96
25 | COc1ccc2c(c1)[nH]c1c2ncc2[nH]c3ccccc3c21 | 7.93 | 6.65 | < 5.00 | 8.47 | 7.96
26 | CN1C(=O)CN=C(c2ccsc2)c2cc(Cl)ccc21 | < 6.52 | < 6.52 | < 6.52 | < 6.52 | < 6.52
27 | COc1ccc2c(c1)ncc1c(=O)n(-c3ccccc3)[nH]c12 | 8.88 | 9.08 | 8.69 | 8.87 | 8.90
28 | Clc1cccn2c1nc1c3c4ccccc4nc-3c[nH]c12 | < 5.52 | < 5.00 | < 5.00 | < 5.52 | < 5.52
29 | c1ccc2c(c1)[nH]c1cnc3c(nc4ccccn43)c12 | 6.64 | < 5.52 | < 5.00 | 6.98 | 6.55
